The record followed here is ChEMBL document CHEMBL1817567, “Design of benzimidazole- and benzoxazole-2-thione derivatives as inhibitors of bacterial hyaluronan lyase” (Eur J Med Chem, 2011).

pIC50: −log10 of the molar value. The source made the active and inactive calls. The rule behind the calls is not given here.

Experiment [1] in a line: Inhibition of Streptococcus agalactiae 4755 hyaluronidase at pH 7.4 after 3 hrs by turbidimetric analysis. In outline:
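Same turbidimetric hyaluronan-lyase assay at pH 7.4 (citrate–phosphate/NaCl): SagHyal4755 2.9 ng, hyaluronan (2 mg/ml stock), BSA, 3.8% DMSO final, 3 h at 37 °C. CTAB (2.5%, in 0.5 M NaOH) precipitation, 20 min at 25 °C, A600. Activity scaled between no-inhibitor and no-enzyme samples.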

Experiment [2] has as its target T1, Hyaluronidase (Bos taurus) (UniProt Q8SQG8+Q5E985). Kind of experiment: Inhibition of bovine testes hyaluronidase at 200 uM after 30 mins at pH 5 by turbidimetric analysis. The class given is protein assay.
Experiment [3] deals with T1, Hyaluronidase (Bos taurus). The experiment can be described thus: Inhibition of bovine testes hyaluronidase at 380 uM after 30 mins at pH 5 by turbidimetric analysis. The class given is protein assay.
The target in experiment [4] is T1, Hyaluronidase (Bos taurus). The experiment can be described thus: Inhibition of bovine testes hyaluronidase at 49 uM after 30 mins at pH 5 by turbidimetric analysis. The class given is protein assay.
Experiment [5] deals with T1, Hyaluronidase (Bos taurus). The experiment can be described thus: Inhibition of bovine testes hyaluronidase at 4200 uM after 30 mins at pH 5 by turbidimetric analysis. In kind it is protein assay.
Experiment [6] has as its target T1, Hyaluronidase (Bos taurus). The experiment can be described thus: Inhibition of bovine testes hyaluronidase at 460 uM after 30 mins at pH 5 by turbidimetric analysis. The class given is protein assay.
The target of experiment [7] is T1, Hyaluronidase (Bos taurus). Kind of experiment: Inhibition of bovine testes hyaluronidase at 180 uM after 30 mins at pH 5 by turbidimetric analysis. In kind it is protein assay.
Experiment [8] addresses T1, Hyaluronidase (Bos taurus). Kind of experiment: Inhibition of bovine testes hyaluronidase at 190 uM after 30 mins at pH 5 by turbidimetric analysis. The class given is protein assay.
Experiment [9] deals with T1, Hyaluronidase (Bos taurus). The experiment can be described thus: Inhibition of bovine testes hyaluronidase at 170 uM after 30 mins at pH 5 by turbidimetric analysis. The class given is protein assay.
Experiment [10] deals with T1, Hyaluronidase (Bos taurus). The experiment can be described thus: Inhibition of bovine testes hyaluronidase at 100 uM after 30 mins at pH 5 by turbidimetric analysis. In kind it is protein assay.
For experiment [11], the target named is T1, Hyaluronidase (Bos taurus). Kind of experiment: Inhibition of bovine testes hyaluronidase at 400 uM after 30 mins at pH 5 by turbidimetric analysis. The class given is protein assay.
In experiment [12] the target is T1, Hyaluronidase (Bos taurus). The experiment can be described thus: Inhibition of bovine testes hyaluronidase at 3800 uM after 30 mins at pH 5 by turbidimetric analysis. In kind it is protein assay.
For experiment [13], the target named is T1, Hyaluronidase (Bos taurus). The experiment can be described thus: Inhibition of bovine testes hyaluronidase at 130 uM after 30 mins at pH 5 by turbidimetric analysis. In kind it is protein assay.
Experiment [14] addresses T1, Hyaluronidase (Bos taurus). Kind of experiment: Inhibition of bovine testes hyaluronidase at 63 uM after 30 mins at pH 5 by turbidimetric analysis. The class given is protein assay.
In experiment [15] the target is T1, Hyaluronidase (Bos taurus). The experiment can be described thus: Inhibition of bovine testes hyaluronidase at 80 uM after 30 mins at pH 5 by turbidimetric analysis. In kind it is protein assay.
Experiment [16] deals with T1, Hyaluronidase (Bos taurus). Kind of experiment: Inhibition of bovine testes hyaluronidase at 2000 uM after 30 mins at pH 5 by turbidimetric analysis. The class given is protein assay.
The target in experiment [17] is T1, Hyaluronidase (Bos taurus). Kind of experiment: Inhibition of bovine testes hyaluronidase at 150 uM after 30 mins at pH 5 by turbidimetric analysis. The class given is protein assay.
Experiment [18] is described as follows: Inhibition of Streptococcus agalactiae 4755 hyaluronidase at pH 5.0 after 30 mins by turbidimetric analysis. In a few lines:
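SagHyal4755 (2.9 ng) with BSA and hyaluronan (2 mg/ml stock) in citrate–phosphate/NaCl buffer pH 5.0, 3.8% DMSO final, 30 min at 37 °C. Stopped by alkaline 2.5% CTAB, then 20 min at 25 °C. Residual-substrate turbidity read at 600 nm; no-inhibitor sample = 100%, no-enzyme sample = 0% activity. Enzyme-free compound controls were run.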

In the case of `O=C(CCC1CCCCC1)n1c(=S)oc2ccccc21`, the values for the pIC50 in experiment [1] and in experiment [18] were 4.70 and 3.64, respectively. Further, the inhibition result in experiment [2], in experiment [3], in experiment [4], in experiment [5], in experiment [6] and in [7] was “inactive” each time. For the same molecule, the inhibition entry in experiment [8], in experiment [9], in experiment [10], in experiment [11], in experiment [12] and in experiment [13] was “inactive” throughout. Also, the inhibition entry in [14], in experiment [15], in [16] and in experiment [17] was “inactive” throughout.

In the case of `CCC(=O)n1c(=S)oc2ccccc21`, the results for the pIC50 in experiment [1] and in experiment [18] were 4.32 and 3.89, respectively. Moreover, the inhibition result in experiment [2], in [3], in [4], in experiment [5], in experiment [6] and in [7] was “inactive” in each case. Further, the inhibition entry in [8], in experiment [9], in [10], in experiment [11], in [12] and in experiment [13] was “inactive” each time. In addition, the inhibition result in [14], in experiment [15], in experiment [16] and in experiment [17] was “inactive” each time.

Consider `O=C(COc1ccccc1)n1c(=S)oc2ccccc21`, for which the pIC50 is 4.21 in experiment [1] and 3.67 in experiment [18]. The inhibition result in [2], in [3], in [4], in experiment [5], in experiment [6] and in [7] was “inactive” each time. The inhibition entry in [8], in experiment [9], in experiment [10], in experiment [11], in experiment [12] and in [13] was “inactive” throughout. Also, the inhibition entry in experiment [14], in experiment [15], in [16] and in experiment [17] was “inactive” each time.

On to `O=C1O[C@H]([C@@H](O)CO)C(O)=C1O` [ASCORBIC ACID], for which the inhibition entry in experiment [2], in experiment [3], in experiment [4], in experiment [5], in [6] and in [7] was “inactive” in each case. For the same molecule, the inhibition result in experiment [8], in [9], in [10], in experiment [11], in [12] and in [13] was “inactive” in each case. Also, the inhibition result in [14], in experiment [15], in experiment [16] and in experiment [17] was “inactive” each time. The molecule also gave a negative-log IC50 (pIC50) in [18] of 2.21.
